Compound activity from PubChem BioAssay.
MEX-5 binding: C. elegans MEX-5 TCR-2 RNA binding activity. MEX-5/FITC-TCR2 RNA binding, fluorescence polarization; active compounds read low. 300,000 compounds, 0.38% hits. AID 1832. activity score (negative = inhibition of binding), % at 10 µM;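 active = inhibition past about -25% in most replicates, and total fluorescence under double the plate's negative control median, limit read from the data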;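 also: 0% = DMSO and -100% = 5 µM competing unlabeled TCR2 RNA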
DNA FID counter: displaces DNA intercalator in HCV helicase counter-screen; DNA fluorescent intercalator displacement, fluorescence; 290,000 compounds, 0.17% hits; inhibition, % at 7.9 µM; in the data active = inhibition above about 37%;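 also: 0% = vehicle and 100% = reference compound; higher means more ethidium bromide displaced from hairpin DNA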
core dimer inh: HCV core protein dimerization inhibition; inhibition, % at 5 µM; TR-FRET GST/Flag-core106 dimerization, 1536-well; AID 1899; 300,000 compounds, 0.33% hits;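 active = inhibition above the mean of all tested compounds plus 3 SD, set per screening campaign, cut at about 45% in these data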
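System – GST-tagged and Flag-tagged HCV core protein residues 1-106 · Repeats – one well for each compound · Technique – TR-FRET 671 and 617 nm emission · Doses – one concentration, 5 µM, in 0.5% DMSO · Times – 4 h, 22.5 °C incubation · Also added – Eu donor and XL665 acceptor anti-tag antibodies · Measure – percent inhibition of core106 dimerization signal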
CendR NRP1 mod: modulators of CendR peptide binding to human neuropilin-1. AID 602438. 360,000 compounds, 0.85% hits. FAM-RPARPAR peptide binding to NRP-1, fluorescence polarization. O14786. inhibition, % at 25 µM;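 active = inhibition or corrected inhibition above about 18%, plus a signal ratio from 0.5 to 1.5, limit read from the data, passing the limit was not always enough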
* marks the source's active call; other numbers are inactive results. In the library only some 1.5% were active in any assay of this set; here they are far more common.

For COc1ccc(CNC(=O)C2CCN(C(=O)c3ccc(-c4ccccc4)cc3)CC2)cc1 the results were MEX-5 binding 1.2, DNA FID counter -42.0, core dimer inh 12.5 and CendR NRP1 mod 9.7.
Screening COc1cc(CNC(=O)c2cc(-c3ccc(OC)cc3C)n[nH]2)cc(OC)c1 returned CendR NRP1 mod -2.5.
C=CCSc1nnc(N2C(=O)C(O)=C(C(=O)c3ccco3)C2c2ccccc2F)s1 (stereo unspecified) was read as MEX-5 binding -35.3*, DNA FID counter -34.0, core dimer inh -4.1 and CendR NRP1 mod -8.5.
Screening CN(C)c1ccc(C=C2C(=O)OC(C)(C(C)(C)C)OC2=O)cc1 (stereo unspecified) returned MEX-5 binding -7.0, DNA FID counter -5.7, core dimer inh -0.6 and CendR NRP1 mod -25.2.
Screening C/C(Cl)=C/CSc1nn2c(=O)c3ccccc3nc2s1 returned MEX-5 binding -1.8, DNA FID counter 2.3, core dimer inh 9.5 and CendR NRP1 mod 25.7*.
Screening O=C(Nc1ccccc1)c1cc(C2CCCCN2S(=O)(=O)c2cccs2)on1 (stereo unspecified) returned CendR NRP1 mod 1.2.
`O=C(CC1C(=O)NCCN1C(=O)Nc1ccccc1)Nc1cccc(C(F)(F)F)c1` (stereo unspecified) gave MEX-5 binding -0.5, DNA FID counter -0.2, core dimer inh -9.3 and CendR NRP1 mod 43.7*.
`CCOC(=O)C1(C)CCCN(C(=O)c2cccc(OC(F)(F)F)c2)C1` (stereo unspecified) gave CendR NRP1 mod 2.2.
For O=C(Nc1nccs1)c1cc(-c2ccncc2)nc2ccccc12 the results were MEX-5 binding 0.2, DNA FID counter 3.7, core dimer inh 56.4* and CendR NRP1 mod -12.8.
`CC(=O)NC(c1cc(F)c2cccnc2c1O)C1CC1` (stereo unspecified) gave CendR NRP1 mod 26.5*.
For CCOC(=O)C1=C(CSc2nccn2C)NC(=O)NC1c1cc(C)ccc1C (stereo unspecified) the results were MEX-5 binding 2.3, DNA FID counter -10.9, core dimer inh 4.1 and CendR NRP1 mod 25.8*.
For Cc1ccc2oc(=O)c(/C=C(\O)c3ccccc3)nc2c1 the results were MEX-5 binding -4.9, DNA FID counter -10.8, core dimer inh -5.6 and CendR NRP1 mod 41.6*.
COc1ccc2ccccc2c1C(O)c1nccn1C (stereo unspecified) was read as MEX-5 binding -4.0, DNA FID counter 45.5*, core dimer inh 1.0 and CendR NRP1 mod 126.2.
CCN(c1ccc(OC)cc1)S(=O)(=O)c1nnc(NC(=O)COc2ccc(C)cc2)s1 was read as MEX-5 binding 1.7, DNA FID counter -18.3, core dimer inh 56.1* and CendR NRP1 mod -30.0.
Screening O=C(COC(=O)/C=C/c1cccc(F)c1)NCc1ccc2c(c1)OCO2 returned CendR NRP1 mod 1.7.
Screening CCCCN(C)CCNC(=S)Nc1ccc2nc(N3CCN(CC)CC3)cc(C)c2c1 returned MEX-5 binding -4.1, DNA FID counter 45.9*, core dimer inh -18.2 and CendR NRP1 mod 5.4.
Screening CCCCCC(=O)Nc1cc(N(C)C)nc2ccccc12 returned MEX-5 binding -1.2, DNA FID counter 16.0, core dimer inh -1.2 and CendR NRP1 mod -1.9.
CC(=O)N1CCC(O)(c2ccc3c(c2)OCO3)CC1 was read as MEX-5 binding 1.4, DNA FID counter -0.1, core dimer inh 7.6 and CendR NRP1 mod 22.2*.
For N#CCCN(Cc1ccccc1)C(C(=O)NC1CCCCC1)c1cc2ccccc2o1 (stereo unspecified) the results were CendR NRP1 mod 8.6.
For COc1ccc(CCN2C(=O)C=CC2=O)cc1OC the results were CendR NRP1 mod -0.3.
For COc1ccc(-c2csc(NC(CO)c3nc4ccccc4n3CCOCCO)n2)cc1 (stereo unspecified) the results were MEX-5 binding 1.1, core dimer inh -6.6 and CendR NRP1 mod -10.3.
Screening COc1ccc(OC)c(/C=N/NC(=O)c2ccc(=O)[nH]n2)c1 returned MEX-5 binding -3.9, DNA FID counter -4.1, core dimer inh -4.8 and CendR NRP1 mod 3.1.
For Cc1ccc(NC(=O)COC(=O)c2cccnc2Cl)cc1S(=O)(=O)N1CCOCC1 the results were CendR NRP1 mod 14.2.
Cc1ccc(S(=O)(=O)N2CCCC(C(=O)NC3=NCCS3)C2)cc1 (stereo unspecified) was read as MEX-5 binding -3.9, DNA FID counter -1.6, core dimer inh 2.4 and CendR NRP1 mod 4.8.
For COc1ccc(Nc2nc(-c3sc(NC(C)=O)nc3C)cs2)cc1 the results were MEX-5 binding -2.1, DNA FID counter 5.6 and core dimer inh 59.0*.
